Experimental data from publication PMC9850729 (ACS Omega, 2023).
Residues, ends and D or L forms follow the SMILES beside them.

What was measured:
Assay type in all cases: cell-based
MCF-7 cells [1] = assay: MTT viability assay, MCF-7; conditions: read-out: IC50 MCF-7, 2 h peptide treatment, 6.25-200 μg mL^–1, n = 3
Procedure, shortened: (§1)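 Cancer cells were cultured in supplemented RPMI-1640, seeded at 1×10^4 per well, adhered 12 h and synchronized 12 h in incomplete medium. Peptide was applied at 6.25–200 μg mL⁻¹ for 2 h, then MTT was added for 4 h, formazan dissolved in DMSO, and absorbance read at 575 nm; n = 3. Selectivity was taken as the IC₅₀ in MCF-12 cells, foreskin-derived primary fibroblasts or erythrocytes divided by the cancer-cell IC₅₀.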

MDA-MB-231 cells = assay: MTT viability assay, MDA-MB-231; conditions: read-out: IC50 MDA-MB-231, 2 h peptide treatment, 6.25-200 μg mL^–1, n = 3
Procedure, shortened: as §1

MCF-7 cells [2] = assay: Wound-healing assay; conditions: substance alone (peptide at IC50), n = 12

Q: How did the IC50 (MCF-7 cells [1]) turn out when `N=C(N)NCCC[C@H](NC(=O)[C@H](CCCNC(=N)N)NC(=O)[C@H](Cc1c[nH]c2ccccc12)NC(=O)[C@H](CCC(N)=O)NC(=O)[C@H](Cc1c[nH]c2ccccc12)NC(=O)[C@H](CCCNC(=N)N)NC(=O)[C@H](Cc1c[nH]c2ccccc12)NC(=O)[C@H](CCC(N)=O)NC(=O)[C@H](Cc1c[nH]c2ccccc12)NC(=O)[C@H](CCCNC(=N)N)NC(=O)[C@@H](N)CCCNC(=N)N)C(N)=O` [RR-1-RR] (H-RRWQWRWQWRR-NH2) was run?
A: 58 µM

Q: And the IC50 (MDA-MB-231 cells)?
A: 67 µM

Q: With `C[C@]12CC[C@@H]3c4ccc(O)cc4CC[C@H]3[C@@H]1CC[C@@H]2O` [estradiol] as the compound, how does the wound area reduced (MCF-7 cells [2]; MCF-7, 24 h after the wound) read?
A: about 20%

Q: What about the “wound area reduced (closure)” value (MCF-7 cells [2]; MCF-7, 48 h after the wound) of the same compound?
A: 40%

Q: How did the IC50 (MCF-7 cells [1]) turn out when `N=C(N)NCCC[C@H](NC(=O)[C@H](Cc1c[nH]c2ccccc12)NC(=O)[C@H](CCC(N)=O)NC(=O)[C@H](Cc1c[nH]c2ccccc12)NC(=O)[C@H](CCCNC(=N)N)NC(=O)[C@H](Cc1c[nH]c2ccccc12)NC(=O)[C@H](CCC(N)=O)NC(=O)[C@H](Cc1c[nH]c2ccccc12)NC(=O)[C@H](CCCNC(=N)N)NC(=O)[C@@H](N)CCCNC(=N)N)C(N)=O` [RR-1-R] (H-RRWQWRWQWR-NH2) was run?
A: 68 µM

Q: What about the IC50 (MDA-MB-231 cells) of the same compound?
A: 73 µM
